Assay results from ChEMBL document CHEMBL1629704, “Inhibition of dengue virus by an ester prodrug of an adenosine analog” (Antimicrob Agents Chemother, 2010).

Legend:
dengue virus type 1 = assay: Antiviral activity against Dengue virus 1 MY10245 infected in human A549 cells by CFI assay; type: functional, organism-based
In short: (§1)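 CFI assay: A549 cells seeded 2 × 10^4/well, infected next day (MOI 0.3 for DENV-2) with compound-virus mixture for 1 h, then refed with compound-containing medium. On day 2 cells were methanol-fixed at 4°C and intracellular E protein detected by ELISA (4G2 primary, HRP anti-mouse secondary). EC50 is the average of two independent experiments.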

dengue virus type 2 [1] = assay: Antiviral activity against Dengue virus 2 TSV01 infected in AG129 mouse assessed as reduced viremia by 25 mg/kg, po BID for 3 days measured on day 4 by plaque assay; type: functional
In short: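 AG129 mice (lacking IFN-α/β and IFN-γ receptors) were inoculated i.p. with 2 × 10^6 PFU DENV-2 in 0.4 ml. Immediately afterwards, 0.2 ml compound in ethanol-PEG-D5W (10:30:60) was given by oral gavage twice daily for 3 days. Day-4 blood viremia was measured by plaque assay; 6 or 8 mice per group.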

dengue virus type 2 [2] = assay: Antiviral activity against Dengue virus 2 MY10340 infected in human A549 cells by CFI assay; type: functional, organism-based; in short: as §1
dengue virus type 2 [3] = assay: Antiviral activity against Dengue virus 2 NGC infected in human PBMC cells by plaque assay; type: functional, organism-based
dengue virus type 3 = assay: Antiviral activity against Dengue virus 3 MY22366 infected in human A549 cells by CFI assay; type: functional, organism-based; in short: as §1
dengue virus type 4 = assay: Antiviral activity against Dengue virus 4 MY22713 infected in human A549 cells by CFI assay; type: functional, organism-based; in short: as §1
dengue virus type 2 [4] = assay: Antiviral activity against Dengue virus 2 NGC infected in human A549 cells by CFI assay; type: functional, organism-based; in short: as §1

EC50 (dengue virus type 1): 2610 nM | EC50 (dengue virus type 2 [2]): 1120 nM | EC50 (dengue virus type 2 [3]): 580 nM | EC50 (dengue virus type 3): 460 nM | EC50 (dengue virus type 4): 700 nM | EC50 (dengue virus type 2 [4]): 1640 nM
SMILES: C#C[C@@]1(O)[C@H](O)[C@@H](CO)O[C@H]1n1ccc2c(N)ncnc21
fold change (FC) (dengue virus type 2 [1]): 10
